Laboratory results as given in ChEMBL document CHEMBL1153887, “Cyclocondensation reaction of heterocyclic carbonyl compounds. Part XIII: synthesis and cytotoxic activity of some 3,7-diaryl-5-(3,4,5-trimethoxyphenyl)pyrazolo[4,3-e][1,2,4]triazines” (Eur J Med Chem, 2009).

Experiments:
CCRF-CEM [1] = assay: Cytotoxicity against human CEM cells after 72 hrs by MTT assay; type: cell-based
CCRF-CEM [2] = assay: Cytotoxicity against human daunorubicin-resistant CEM cells after 72 hrs by MTT assay; type: cell-based
Method in brief: (§1)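 Cells seeded at 2500–30,000 cells/well and left 24 h at 37 °C, 5% CO₂, then fourfold dilution series in duplicate for 72 h. MTT for 4 h, formazan dissolved in 10% SDS (pH 5.5), OD read at 540 nm against controls. Mean of three independent experiments.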

K562 [3] = assay: Cytotoxicity against human K562 cells after 72 hrs by MTT assay; type: functional, cell-based; details: K562, 72 h
K562 [4] = assay: Cytotoxicity against human paclitaxel-resistant K562 cells after 72 hrs by MTT assay; type: functional, cell-based; details: K562, 72 h; method in brief: as §1
A549 = assay: Cytotoxicity against human A549 cells after 72 hrs by MTT assay; type: functional, cell-based; details: A549, 72 h

| Compound | IC50 (CCRF-CEM [1]) [µM] | IC50 (CCRF-CEM [2]) [µM] | IC50 (K562 [3]) [µM] | IC50 (K562 [4]) [µM] | IC50 (A549) [µM] |
| --- | --- | --- | --- | --- | --- |
| COc1cccc(N/N=C(\c2cc(OC)c(OC)c(OC)c2)c2nc(-c3ccccc3)n[nH]c2=O)c1 | 8.6 | 19.3 | 12.7 | 13.7 | 8.3 |
| COc1cc(/C(=N\Nc2ccc(Cl)cc2)c2nc(-c3ccccc3)n[nH]c2=O)cc(OC)c1OC | 25.1 | 46.8 | 12 | 38.4 | 8.55 |
| COc1ccc(-n2nc(-c3cc(OC)c(OC)c(OC)c3)c3nc(-c4ccccc4)nnc32)cc1 | 117 | 100 | 84.4 | 150 | 39 |
| COc1ccc(-c2nnc3c(n2)c(-c2cc(OC)c(OC)c(OC)c2)nn3-c2cccc(OC)c2)cc1 | 54.5 | 184 | 115 | 174 | 124 |
| COc1cccc(-n2nc(-c3cc(OC)c(OC)c(OC)c3)c3nc(-c4ccccc4)nnc32)c1 | 8.41 | 99.3 | 117 | 159 | 0.61 |
| COc1ccc(-c2nnc3c(n2)c(-c2cc(OC)c(OC)c(OC)c2)nn3-c2ccc(OC)cc2)cc1 | 124 | 118 | 186 | 229 | 113 |
| COc1ccc(C(=O)N/C(=C/c2cc(OC)c(OC)c(OC)c2)C(=O)NN)cc1 | 144 | 147 | 172 | 167 | 134 |
| COc1ccc(-n2nc(-c3cc(OC)c(OC)c(OC)c3)c3nc(-c4cc(OC)c(OC)c(OC)c4)nnc32)cc1 | 36.9 | 118 | 66.2 | 161 | 75.6 |
| COc1cc(-c2nn(-c3ccccc3)c3nnc(-c4ccccc4)nc23)cc(OC)c1OC | 109 | 108 | 169 | 216 | 86.6 |
| COc1ccc(N/N=C(\c2cc(OC)c(OC)c(OC)c2)c2nc(-c3ccccc3)n[nH]c2=O)cc1 | 4.16 | 9.46 | 6.27 | 11 | 3.06 |
| COc1ccc(-c2n[nH]c(=O)c(Cc3cc(OC)c(OC)c(OC)c3)n2)cc1 | 3.15 | 13.3 | 3.07 | 19.9 | 9.31 |
| COc1ccc(N/N=C(\c2cc(OC)c(OC)c(OC)c2)c2nc(-c3ccc(Cl)cc3)n[nH]c2=O)cc1 | 9.49 | 9.16 | 7.5 | 8.33 | 2.34 |
| COc1ccccc1-n1nc(-c2cc(OC)c(OC)c(OC)c2)c2nc(-c3cc(OC)c(OC)c(OC)c3)nnc21 | 126 | 125 | 182 | 156 | 15 |
| COc1ccc(-c2nnc3c(n2)c(-c2cc(OC)c(OC)c(OC)c2)nn3-c2ccccc2OC)cc1 | 105 | 119 | 178 | 155 | 6.58 |
| COc1cc(/C=C(/NC(=O)c2ccc(Cl)cc2)C(=O)NN)cc(OC)c1OC | 134 | 130 | 166 | 174 | 161 |
| COc1cc(Cc2nc(-c3cc(OC)c(OC)c(OC)c3)n[nH]c2=O)cc(OC)c1OC | 38.4 | 129 | 82.1 | 138 | 117 |
| COc1cc(/C(=N\Nc2ccccc2)c2nc(-c3ccccc3)n[nH]c2=O)cc(OC)c1OC | 10.6 | 18.2 | 11.5 | 19.3 | 7.14 |
| COc1cc(-c2nnc3c(n2)c(-c2cc(OC)c(OC)c(OC)c2)nn3-c2cc(OC)c(OC)c(OC)c2)cc(OC)c1OC | 246 | 201 | 241 | 250 | 194 |
| COc1ccc(-c2n[nH]c(=O)c(/C(=N/Nc3cccc(OC)c3)c3cc(OC)c(OC)c(OC)c3)n2)cc1 | 68.7 | 132 | 162 | 250 | 250 |
| COc1ccc(-n2nc(-c3cc(OC)c(OC)c(OC)c3)c3nc(-c4ccc(Cl)cc4)nnc32)cc1 | 226 | 139 | 248 | 250 | 113 |

| Compound | IC50 (CCRF-CEM [1]) [µM] | IC50 (CCRF-CEM [2]) [µM] | IC50 (K562 [3]) [µM] | IC50 (K562 [4]) [µM] | IC50 (A549) [µM] |
| --- | --- | --- | --- | --- | --- |
| COc1cc(/C(=N\Nc2ccccc2)c2nc(-c3ccc(Cl)cc3)n[nH]c2=O)cc(OC)c1OC | 10.8 | 37.7 | 17.5 | 33.1 | 22.1 |
| COc1cc(-c2nn(-c3ccc(Cl)cc3)c3nnc(-c4ccc(Cl)cc4)nc23)cc(OC)c1OC | 68.9 | 126 | 190 | 222 | 155 |
| COc1ccc(-c2n[nH]c(=O)c(/C(=N/Nc3ccc(Cl)cc3)c3cc(OC)c(OC)c(OC)c3)n2)cc1 | 20.2 | 50.1 | 41.3 | 238 | 18.5 |
| COc1cc(/C=C(/NC(=O)c2cc(OC)c(OC)c(OC)c2)C(=O)NN)cc(OC)c1OC | 123 | 126 | 160 | 153 | 103 |
| COc1ccc(-c2nnc3c(n2)c(-c2cc(OC)c(OC)c(OC)c2)nn3-c2ccc(Cl)cc2)cc1 | 115 | 118 | 203 | 232 | 113 |
| COc1ccc(-c2n[nH]c(=O)c(/C(=N/Nc3ccccc3)c3cc(OC)c(OC)c(OC)c3)n2)cc1 | 9.81 | 39.8 | 18.4 | 31.8 | 23.7 |
| COc1ccc(-c2n[nH]c(=O)c(/C(=N/Nc3ccccc3OC)c3cc(OC)c(OC)c(OC)c3)n2)cc1 | 54.6 | 141 | 148 | 250 | 250 |
| COc1cc(/C=C(/NC(=O)c2ccccc2)C(=O)NN)cc(OC)c1OC | 124 | 121 | 162 | 162 | 164 |
| COc1cc(-c2nn(-c3ccccc3)c3nnc(-c4ccc(Cl)cc4)nc23)cc(OC)c1OC | 11.6 | 113 | 220 | 225 | 130 |
| COc1cc(Cc2nc(-c3ccccc3)n[nH]c2=O)cc(OC)c1OC | 2.71 | 3.21 | 1.17 | 3.88 | 3.46 |
| COc1cccc(N/N=C(\c2cc(OC)c(OC)c(OC)c2)c2nc(-c3cc(OC)c(OC)c(OC)c3)n[nH]c2=O)c1 | 7.83 | 140 | 112 | 22.1 | 3.38 |
| COc1ccc(-c2nnc3c(n2)c(-c2cc(OC)c(OC)c(OC)c2)nn3-c2ccccc2)cc1 | 114 | 114 | 166 | 203 | 78.8 |
| COc1cc(-c2nn(-c3ccc(Cl)cc3)c3nnc(-c4ccccc4)nc23)cc(OC)c1OC | 150 | 156 | 250 | 173 | 57.3 |
| COc1cc(Cc2nc(-c3ccc(Cl)cc3)n[nH]c2=O)cc(OC)c1OC | 12.9 | 14.6 | 9.63 | 24.7 | 15.8 |
| COc1cc(/C(=N\Nc2ccc(Cl)cc2)c2nc(-c3ccc(Cl)cc3)n[nH]c2=O)cc(OC)c1OC | 7.67 | 37.7 | 10.2 | 12.5 | 3.81 |
| COc1cccc(-n2nc(-c3cc(OC)c(OC)c(OC)c3)c3nc(-c4cc(OC)c(OC)c(OC)c4)nnc32)c1 | 48.3 | 109 | 164 | 141 | 163 |
| COc1cccc(N/N=C(\c2cc(OC)c(OC)c(OC)c2)c2nc(-c3ccc(Cl)cc3)n[nH]c2=O)c1 | 11.5 | 133 | 41.8 | 26.3 | 8.32 |
| COc1cccc(-n2nc(-c3cc(OC)c(OC)c(OC)c3)c3nc(-c4ccc(Cl)cc4)nnc32)c1 | 54.7 | 108 | 192 | 219 | 2.86 |
| COc1ccc(N/N=C(\c2cc(OC)c(OC)c(OC)c2)c2nc(-c3cc(OC)c(OC)c(OC)c3)n[nH]c2=O)cc1 | 5.71 | 34.6 | 18.7 | 8.91 | 3.39 |
| COc1cc(N/N=C(\c2cc(OC)c(OC)c(OC)c2)c2nc(-c3cc(OC)c(OC)c(OC)c3)n[nH]c2=O)cc(OC)c1OC | 53.8 | 158 | 94.3 | 118 | 162 |
